Screening data (PubChem BioAssay)
p97 ATPase inh: inhibitors of human p97 ATPase | P55072 | recombinant p97 ATPase, Kinase-Glo ATP luminescence, 3 h | inhibition, % at 8 µM | 220,000 tested, 0.42% active; in the data active = inhibition above about 15%
Target sequence (P55072 whole entry, looked up): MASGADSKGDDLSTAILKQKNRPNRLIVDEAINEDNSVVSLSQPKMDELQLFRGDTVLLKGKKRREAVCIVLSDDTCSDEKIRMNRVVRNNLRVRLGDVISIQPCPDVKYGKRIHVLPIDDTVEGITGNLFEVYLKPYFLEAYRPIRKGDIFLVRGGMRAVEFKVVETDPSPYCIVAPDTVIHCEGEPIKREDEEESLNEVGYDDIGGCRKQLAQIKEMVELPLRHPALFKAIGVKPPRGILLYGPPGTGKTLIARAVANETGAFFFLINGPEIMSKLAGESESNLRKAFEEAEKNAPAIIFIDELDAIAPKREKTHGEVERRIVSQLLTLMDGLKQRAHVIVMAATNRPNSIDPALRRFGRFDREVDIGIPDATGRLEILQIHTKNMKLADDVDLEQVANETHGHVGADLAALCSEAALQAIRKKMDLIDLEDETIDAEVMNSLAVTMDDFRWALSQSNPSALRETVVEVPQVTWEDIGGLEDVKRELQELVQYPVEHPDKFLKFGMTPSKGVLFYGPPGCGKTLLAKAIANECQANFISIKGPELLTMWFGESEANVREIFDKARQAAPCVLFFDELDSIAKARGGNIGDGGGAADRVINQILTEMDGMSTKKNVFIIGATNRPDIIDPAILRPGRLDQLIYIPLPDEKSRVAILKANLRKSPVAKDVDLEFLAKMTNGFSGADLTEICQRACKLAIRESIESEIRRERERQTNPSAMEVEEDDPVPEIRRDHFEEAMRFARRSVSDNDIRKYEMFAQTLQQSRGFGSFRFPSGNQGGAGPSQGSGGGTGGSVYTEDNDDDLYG
TNAP act hi DEA: increases human TNAP activity under high phosphate acceptor concentration | P05186 | purified TNAP, CDP-star luminescence, 1 M DEA, 30 min; stronger effect = higher value; 0 = EDTA background, 1 = DMSO-only activity | activation factor at 20 µM | 200,000 tested, under 10 active | AID 1136;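 active = activation factor at least 2 at 20 µM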
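Test system – human TNAP · Doses – 20 µM single point · Incubation – 30 min, room temperature · Signal – luminescent substrate turnover signal · Read-out basis – activation factor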
G6PDH CS: counter-screen for G6PDH assay hits: L. mesenteroides G6PDH inhibition; inhibition, % at 5 µM; 200,000 tested, 0.12% active; Purified L. mesenteroides G6PDH, diaphorase/resazurin coupled fluorescence, 45 min; in the data active = inhibition above about 50%
TNAP inh hiacc: inhibitors of human TNAP at high phosphate acceptor concentration. inhibition, % at 20 µM. 200,000 tested, 0.03% active. P05186. AID 1135. purified TNAP, CDP-star luminescence, 1 M DEA;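 active = over 50% inhibition of tissue-nonspecific alkaline phosphatase at 20 µM in the single-dose screen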
TNAP inh noacc: inhibitors of human TNAP without phosphate acceptor | P05186 | purified TNAP, CDP-star luminescence, 30 min | inhibition, % at 20 µM | 200,000 tested, 0.26% active | AID 1012;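 active = tissue-nonspecific alkaline phosphatase inhibition above about 50% at 20 µM in the single-dose screen, limit read from the data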
DTT redox prof: compounds producing H2O2 with reducing agent – biochemical, NIH compound library profiling, artefact control for MLSCN library redox annotation, primary screen; DTT-dependent redox cycling H2O2, phenol red/HRP absorbance; 100% = 100 µM peroxide control, 0% = buffer; activation, % at 10 µM; 200,000 tested, 0.03% active;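 active = activation of at least 50% relative to the plate's high and low controls in the primary single-dose screen; inactive = activation below 50%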;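 note: compound incubated with DTT at 0.8 mM final as the reducing agent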
Large screens that a line does not name were inactive. This is a sample that favours compounds with a hit; in the whole collection about 0.79% have one here.

O=C(CSc1nc2ncccc2[nH]1)c1ccc(F)cc1	TNAP inh noacc 54
O=C1CCNc2cc3ccccc3cc21	G6PDH CS 58
COC(=O)c1cc(-c2ccc(Br)cc2)n[nH]1	TNAP inh noacc 79
O=C1C(N2CCOCC2)=C(n2nnc3ccccc32)C(=O)c2ccccc21	G6PDH CS 61
CCN(CC)C(=O)c1c(NC(=O)c2ccccc2)sc(C)c1C	p97 ATPase inh 15
Cc1ccc(N=C2NC(=O)C(CC(=O)O)S2)cc1 (stereo not drawn)	TNAP inh noacc 64
CN(C)c1nc(N)nc(CSc2nnnn2-c2ccc(F)cc2)n1	none
Clc1ccc(-c2n[nH]c3c2CCC3)cc1Cl	none
O=C(O)CCC(=O)c1cccc2ccccc12	none
CCOC(=O)c1[nH]c2ccc(Br)cc2c1NC(=O)CCN1CCN(C(=O)OCC)CC1	none
O=C(O)c1cc(-c2ccc(Cl)cc2)n[nH]1	TNAP inh noacc 83
COc1ccc(S(=O)(=O)N2C(=O)/C(=C3\SC(N)=NC3=O)c3ccccc32)cc1	none (no result: TNAP act hi DEA, G6PDH CS, TNAP inh hiacc, TNAP inh noacc, DTT redox prof)
COc1ccc(NC(=O)/C(Cl)=C(/Cl)S(=O)Cc2ccccc2Cl)cn1 (stereo not drawn)	p97 ATPase inh 15
COc1ccc(C)cc1NC(=O)C(NCC1CCCO1)c1ccccc1 (stereo not drawn)	none
COc1ccccc1-c1cc(C(=O)NN)[nH]n1	none (no result: TNAP act hi DEA, G6PDH CS, TNAP inh hiacc, TNAP inh noacc, DTT redox prof)
O=C(Cn1nc(-c2ccccc2)c2ccccc2c1=O)Nc1ccc(O)cc1	none (no result: TNAP act hi DEA, G6PDH CS, TNAP inh hiacc, TNAP inh noacc, DTT redox prof)
Cc1cccc(S(=O)(=O)Nc2ccc(C)c3c2OC(C)(C)C3)c1	none
Cc1cc(C)nc(N/N=C/c2cn[nH]c2-c2ccc(F)cc2)n1	none (no result: TNAP act hi DEA, G6PDH CS, TNAP inh hiacc, TNAP inh noacc, DTT redox prof)
O=C1N=C2N(CCN3CCCCC3)c3ccccc3N2/C1=C\c1ccc([N+](=O)[O-])o1	none
NC(=O)CSc1nc2scc(-c3ccco3)c2c(=O)n1-c1ccccc1	p97 ATPase inh 15
CC(C)NC(=O)CN1CCN(Cc2nc(C(c3ccccc3)c3ccccc3)no2)CC1	none
CC(C)c1ccc(S(=O)(=O)/N=C2/C=CC(=O)c3ccccc32)cc1	G6PDH CS 55
O=C(O)c1cccc(-n2cccc2/C=C2/NC(=O)N(c3ccc(Cl)cc3)C2=O)c1	p97 ATPase inh 18
O=C(C1CCN(Cc2cn[nH]c2-c2ccc(F)cc2F)CC1)N1CCOCC1	TNAP inh noacc 51
O=C1C2CCCN2C(c2ccc(Cl)cc2)N1c1nccs1 (stereo not drawn)	none
O=C(CC(Sc1n[nH]c(-c2ccccc2)n1)c1ccccc1)NCc1ccccc1 (stereo not drawn)	none
COC(=O)c1cc(-c2c[nH]c3ccccc23)n[nH]1	TNAP inh noacc 89
O=c1c2nnn(-c3ccc(Br)cc3)c2ncn1Cc1ccccn1	none
O=C1C2CC=CCC2C(=O)N1c1n[nH]c(Cc2ccccc2)n1 (stereo not drawn)	TNAP inh noacc 96
CC(=O)c1ccc(NC(=S)Nc2cccc3cnccc23)cc1	p97 ATPase inh 17 (no result: TNAP act hi DEA, G6PDH CS, TNAP inh hiacc, TNAP inh noacc, DTT redox prof)
CCn1c(=NC(=O)C2COc3ccccc3O2)sc2c(OC)ccc(OC)c21 (stereo not drawn)	none (no result: TNAP act hi DEA, G6PDH CS, TNAP inh hiacc, TNAP inh noacc, DTT redox prof)
CN(CC(=O)Nc1ccc(N2CCOCC2)cc1)CC(=O)Nc1ccccc1C#N	TNAP inh noacc 50
COc1ccc(-c2cc(C(=O)NN)[nH]n2)cc1	TNAP inh noacc 93
CN(C)c1ccc(/C=C/c2cccc[n+]2[O-])cc1	none (no result: TNAP act hi DEA, G6PDH CS, TNAP inh hiacc, TNAP inh noacc, DTT redox prof)
S=c1[nH]nc(-c2ccco2)n1/N=C/c1ccc(Cl)c(Cl)c1	TNAP inh noacc 58
S=C(Nc1ccc2nc(-c3ccccn3)c(-c3ccccn3)nc2c1)N1CCCCC1	G6PDH CS 50
CCc1cccc(C)c1NC(=S)N(CCOC)C(C)c1ccco1 (stereo not drawn)	none (no result: TNAP act hi DEA, G6PDH CS, TNAP inh hiacc, TNAP inh noacc, DTT redox prof)
O=C(c1cnc2ccc3ccccc3c2c1)c1cc(F)ccc1O	none (no result: TNAP act hi DEA, G6PDH CS, TNAP inh hiacc, TNAP inh noacc, DTT redox prof)
O=C(N/N=C/c1ccco1)c1cc(-c2cccc3ccccc23)n[nH]1	none
O=C(O)C1CSC(c2ccc3c(c2)OCO3)N1 (stereo not drawn)	none (no result: TNAP act hi DEA, G6PDH CS, TNAP inh hiacc, TNAP inh noacc, DTT redox prof)
O=C(c1ccc(F)cc1)c1cn[nH]c1-c1ccccc1O	TNAP inh noacc 56
Cc1ccc(OCCCCNC2CCCC(C)C2C)c(C)c1 (stereo not drawn)	none
CCOc1ccc(-n2cc(-c3ccc(OC)c(OC)c3)[nH]c2=S)cc1	TNAP inh noacc 62
S=C(Nc1cccc(Cl)c1)Nc1cccc2cnccc12	p97 ATPase inh 27
CCOC(=O)C1CCN(S(=O)(=O)Cc2ccccc2)CC1	G6PDH CS 51
Cc1sc(NC(=O)c2ccccc2)c(C(=O)c2ccccc2)c1C	none
O=C(N/N=C\c1cccnc1)c1cc(-c2ccc(Cl)s2)[nH]n1	TNAP inh noacc 84
O=C(N/N=C/c1c(Nc2cccc(C(F)(F)F)c2)nc2ccccn2c1=O)c1ccccc1[N+](=O)[O-]	none
CCn1c(=O)cc(OCC(=O)NCc2cccs2)c2ccccc21	none
Cc1cc(C)n2[nH]c(=O)c(N=Nc3ccc(S(N)(=O)=O)cc3)c2n1	TNAP inh noacc 91
Clc1ccc(-c2n[nH]c3c2CCCC3)cc1	TNAP inh noacc 53
Cc1cc(C)nc(NC(=O)Cc2ccc([N+](=O)[O-])cc2)c1	none
O=C(CN1C(=O)C2C3C=CC(C3)C2C1=O)NCCc1ccccc1 (stereo not drawn)	none
O=C1c2c(O)cc(O)cc2O[C@H](c2ccc(O)c(O)c2)[C@@H]1O	TNAP inh noacc 70 (no result: DTT redox prof)
O=c1[nH]n(-c2cccc3cccnc23)c(=O)c2ccccc12	none
Cc1ccc(C(=O)c2cn[nH]c2-c2ccccc2O)cc1	none
Cn1c(O)c(C2=c3ccccc3=NC2=O)[nH]c1=S	none
Cc1ccc(C(=O)Nc2ccccc2C(=O)NC(CC(=O)O)C(=O)O)cc1 (stereo not drawn)	p97 ATPase inh 32
CCC(NC(=O)NCc1ccccc1)(C(F)(F)F)C(F)(F)F	none
CCOC(=O)c1c(C)oc2c1c(C=NCC1CCCO1)c(O)c1ccccc12 (stereo not drawn)	G6PDH CS 50
COc1ccc2nc(-n3c(O)c(C4=c5ccccc5=NC4=O)[nH]c3=S)sc2c1	TNAP inh hiacc 88
CN(CCO)c1nc(N)c2c(N)nc3c(c2c1C#N)CC(=O)N3Cc1cccs1	none
CCSc1ccc2cc(OC)ccc2[n+]1CC	none
Cc1ccc(C(=O)c2coc3c2C(=O)C(=O)c2ccccc2-3)cc1	G6PDH CS 58
COc1ccc(-c2nc(SC(CC(=O)NCCO)c3cccs3)n[nH]2)cc1 (stereo not drawn)	TNAP inh noacc 71
O=C1CC(=O)c2c1cccc2[N+](=O)[O-]	p97 ATPase inh 17 (no result: TNAP act hi DEA, G6PDH CS, TNAP inh hiacc, TNAP inh noacc, DTT redox prof)
Cn1cc(CN2CCCC(C(=O)c3cccs3)C2)c(-c2cccc(Cl)c2)n1 (stereo not drawn)	none
S=c1[nH]nc(C2CCCCC2)n1/N=C/c1ccc(Br)s1	none
O=C(COC(=O)C1CCN(S(=O)(=O)c2cccs2)CC1)Nc1ccc(F)cc1F	none (no result: TNAP act hi DEA, G6PDH CS, TNAP inh hiacc, TNAP inh noacc, DTT redox prof)
COC(=O)c1ccc(S(=O)(=O)NC(C)(C)C)n1C	none (no result: TNAP act hi DEA, G6PDH CS, TNAP inh hiacc, TNAP inh noacc, DTT redox prof)
